Test results as given in ChEMBL document CHEMBL1122353, “DNA binding studies of 7-bulky-substituted actinomycin analogues” (J Med Chem, 1983).
*1 amine or outer side, *2 acyl side, *3 side chain or, on linkers, in order; H or OH if unused. Where a SMILES comes first, the peptide text is derived from it. Bridges are numbered along the chain shown (N, C = ends). Roman numbers before positions name the chains, in order. [ ]: non-standard residue; d: D form. Actinocin(9to1) = Cc1c2oc3c(C)ccc(C(=O)[*:1])c3nc-2c(C(=O)[*:2])c(N)c1=O; NMeV = CN[C@H](C(=O)O)C(C)C; Sar = CNCC(=O)O

Key:
Nucleic Acid [1] = experiment: Increase in thermal denaturation temperature of calf thymus DNA; format: functional; settings: Bos taurus
Nucleic Acid [2] = experiment: Time constant of slowest dissociation step of drug from DNA complex; format: functional
In short: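 Purified calf thymus DNA–drug complexes were held in 0.01 M phosphate buffer (pH 7.0) at 20 °C, with a DNA (nucleotide):drug ratio of 20:1. 5% NaDodSO4 was added to sequester free drug. Absorbance decay was followed over time at a wavelength chosen for each drug (430–492 nm). τ was taken as the time constant of the slowest dissociation step.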

DNA (Bos taurus) = experiment: Apparent binding constant for calf thymus DNA

With Cc1c2oc3c(C)c(O)c(N)c(C(=O)N4OC(=O)[C@H](C(C)C)N(C)C(=O)CCNC(=O)[C@@H]5CCCN5C(=O)[C@H](C(C)C)NC(=O)[C@@H]4[C@@H](C)O)c3nc-2c(C(=O)N2OC(=O)[C@H](C(C)C)N(C)C(=O)CCNC(=O)[C@@H]3CCCN3C(=O)[C@H](C(C)C)NC(=O)[C@@H]2[C@@H](C)O)c/c1=N/Cc1ccc(Cl)c(Cl)c1 the ΔTm (Nucleic Acid [1]) was 7 °C, the rel T (Nucleic Acid [2]) was 60 and the K app (DNA (Bos taurus)) was 2.6e+07 M⁻¹.
Cc1c2oc3c(C)ccc(C(=O)N[C@@H]4C(=O)N[C@H](C(C)C)C(=O)N5CCC[C@H]5C(=O)N(C)CC(=O)N(C)[C@@H](C(C)C)C(=O)O[C@@H]4C)c3nc-2c(C(=O)N[C@@H]2C(=O)N[C@H](C(C)C)C(=O)N3CCC[C@H]3C(=O)N(C)CC(=O)N(C)[C@@H](C(C)C)C(=O)O[C@@H]2C)c(N)c1=O (I: T[dV]P[Sar][NMeV] / II: T[dV]P[Sar][NMeV]; ester I:1-I:C, II:1-II:C; linker I:N-II:N via Actinocin(9to1)) gave a ΔTm (Nucleic Acid [1]) of 8 °C and a rel T (Nucleic Acid [2]) of 100.
Work on Cc1c2oc3c(C)c(O)c(N)c(C(=O)N4OC(=O)[C@H](C(C)C)N(C)C(=O)CCNC(=O)[C@@H]5CCCN5C(=O)[C@H](C(C)C)NC(=O)[C@@H]4[C@@H](C)O)c3nc-2c(C(=O)N2OC(=O)[C@H](C(C)C)N(C)C(=O)CCNC(=O)[C@@H]3CCCN3C(=O)[C@H](C(C)C)NC(=O)[C@@H]2[C@@H](C)O)c/c1=N/Cc1ccc[nH]1 yielded a ΔTm (Nucleic Acid [1]) of 16 °C, a rel T (Nucleic Acid [2]) of 225 and a K app (DNA (Bos taurus)) of 9.2e+07 M⁻¹.
Compound Cc1c2oc3c(C)c(O)c(N)c(C(=O)N4OC(=O)[C@H](C(C)C)N(C)C(=O)CCNC(=O)[C@@H]5CCCN5C(=O)[C@H](C(C)C)NC(=O)[C@@H]4[C@@H](C)O)c3nc-2c(C(=O)N2OC(=O)[C@H](C(C)C)N(C)C(=O)CCNC(=O)[C@@H]3CCCN3C(=O)[C@H](C(C)C)NC(=O)[C@@H]2[C@@H](C)O)cc1=N has a ΔTm (Nucleic Acid [1]) of 8 °C, a rel T (Nucleic Acid [2]) of 125 and a K app (DNA (Bos taurus)) of 2.3e+07 M⁻¹.
